Experimental data from ChEMBL document CHEMBL4014309, “Development of an Acrylate Derivative Targeting the NLRP3 Inflammasome for the Treatment of Inflammatory Bowel Disease” (J Med Chem, 2017).
Active and inactive are the calls of the source. The calls are words filed in the database; no cut-off is given here.

Legend:
Rattus norvegicus [1] = assay: Antiinflammatory activity in DNBS-induced Sprague-Dawley rat colitis model assessed as DNBS-induced decrease in colonic length at 50 mg/kg/day, ig administered as suspension in olive oil for 6 days simulatneously with 6 days of DNBS-challenge (reference value: -34.4%); type: functional; parameters: scale not given: the % may be the effect or the level left
[2] = molecular target: NACHT, LRR and PYD domains-containing protein 3 (Homo sapiens) (UniProt Q96P20); assay: Inhibition of recombinant YFP-tagged NLRP3 (unknown origin) expressed in HEK293 cells co-expressing luciferase at 10 to 100 uM after 24 hrs by BRET assay; type: cell-based
Method in brief: (§1)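 HEK293 cells stably expressing YFP-NLRP3-Luc were grown in DMEM with 10% FCS, plated on poly-L-lysine, and exposed to compound or vehicle (15 h per methods; 24 h per figure legend). Cells were washed, then BRET was read after adding coelenterazine-H (5 µM). Kinetics used nigericin (10 µM) in vehicle or high-K+ (140 mM) buffer. Slopes of three phases were taken; mean ± SEM, n = 5–12.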

Rattus norvegicus [3] = assay: Anti-inflammatory activity in DNBS-induced Sprague-Dawley rat colitis model assessed as reduction in DNBS-induced IL-1beta levels in colon administered ig for 6 days simulatneously with 6 days of DNBS-challenge by ELISA; type: functional
[4] = molecular target: NACHT, LRR and PYD domains-containing protein 3 (Homo sapiens) (UniProt Q96P20); assay: Inhibition of recombinant human NLRP3 ATPase assessed as hydrolysis of ATP at 50 uM preincubated for 15 mins followed by addition of ATP measured after 40 mins by ADP-Glo assay
Method in brief: (§2)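 Human recombinant NLRP3 (0.105 µg) in 20 mM Tris-HCl pH 7.8, 133 mM NaCl, 20 mM MgCl2, 3 mM KCl, 0.56 mM EDTA, 0.5% DMSO. Compound (100 or 50 µM) was preincubated 15 min at 37 °C, then ATP (250 µM) was added for 40 min at 37 °C. ADP was read by ADP-Glo luminescence. Result is % inhibition vs vehicle; mean ± SEM, ≥3 experiments.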

Rattus norvegicus [5] = assay: (§3) Antiinflammatory activity in DNBS-induced Sprague-Dawley rat colitis model assessed as reduction in DNBS-induced spleen weight increase by measuring increase in spleen weight at 25 mg/kg/day, ig administered as suspension in olive oil for 6 days simulatneously with 6 days of DNBS-challenge measured daily during compound dosing (reference value: 39.3%); type: functional; parameters: scale not given: the % may be the effect or the level left
Method in brief: (§4)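 Spleen weight was used as an index of systemic inflammation. Rats had intrarectal DNBS (15 mg/0.25 mL 50% ethanol) and 6 days of intragastric dosing: 1 mg/kg/day in 1% methylcellulose, or 12.5–50 mg/kg/day in 0.2 mL olive oil. The spleen was weighed at sacrifice and expressed as percent increase versus control, n = 10.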

[6] = Stability of the compound in simulated intestinal fluid at 1.56 mg as suspension in olive oil and pH 7 after 2 hrs by UHPLC-MS analysis
Method in brief: (§5)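 1.56 mg suspended in 100 µL olive oil, mixed with 100 µL SGF (pH 2, pepsin 3.2 mg/mL) for 2 h at 37 °C with shaking. Then 200 µL SIF (pH 7, pancreatin 2 mg/mL) was added for a further 2 h. Dedicated samples at 0, 30, 60 and 120 min were extracted with acetonitrile and analysed by UHPLC-MS. ≥3 repeats.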

[7] = molecular target: NACHT, LRR and PYD domains-containing protein 3 (Homo sapiens) (UniProt Q96P20); assay: Inhibition of recombinant YFP-tagged NLRP3 (unknown origin) expressed in HEK293 cells co-expressing luciferase assessed as initial conformational changes in protein by measuring increase in nigericin-induced decrease in intracellular K+ level at 10 to 100 uM measured after 24 hrs by BRET assay; type: cell-based; method in brief: as §1
[8] = molecular target: NACHT, LRR and PYD domains-containing protein 3 (Mus musculus) (UniProt Q8R4B8); assay: Inhibition of NLRP3 inflammasome in LPS-primed C57BL/6 mouse bone marrow derived macrophages assessed as reduction in nigericin-induced caspase-1 activation at 10 to 100 uM preincubated for 1 hr followed by stimulation with nigericin measured after 30 mins by Western blot analysis
[9] = molecular target: NACHT, LRR and PYD domains-containing protein 3 (Homo sapiens) (UniProt Q96P20); assay: Inhibition of recombinant human NLRP3 ATPase assessed as hydrolysis of ATP preincubated for 15 mins followed by addition of ATP measured after 40 mins by ADP-Glo assay; method in brief: as §2
Rattus norvegicus [10] = assay: Anti-inflammatory activity in DNBS-induced Sprague-Dawley rat colitis model assessed as DNBS-induced IL-1beta levels in colon at 50 mg/kg/day, ig for 6 days simulatneously with 6 days of DNBS-challenge by ELISA (reference value: 22.3 +/- 2.9 ng/mg); type: functional
[11] = molecular target: NACHT, LRR and PYD domains-containing protein 3 (Homo sapiens) (UniProt Q96P20); assay: Inhibition of recombinant YFP-tagged NLRP3 (unknown origin) expressed in HEK293 cells co-expressing luciferase assessed as reduction in nigericin-induced intracellular K+ decrease-mediated conformational changes in protein at 10 to 100 uM measured after 24 hrs by BRET assay; type: cell-based; method in brief: as §1
[12] = Stability of the compound in simulated gastric fluid at 1.56 mg as suspension in olive oil and pH 2 after 2 hrs by UHPLC-MS analysis; method in brief: as §5
Duodenum = assay: Drug metabolism in Sprague-Dawley rat duodenum assessed as 2-(2-chlorobenzyl)acrylic acid level at 12.5 mg as suspension in olive oil measured after 2 hrs by UHPLC-MS analysis; type: ADME, tissue-based; conditions: in vivo
Rattus norvegicus [13] = assay: as §3, with “12.5” for “25”; type: functional; parameters: scale not given: the % may be the effect or the level left; method in brief: as §4
[14] = Cysteamine reactivity in PBS assessed as free compound level at pH 7.4 measured after 60 mins by DTNB reagent based RP-UHPLC analysis
Method in brief: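 The compound was reacted with excess cysteamine in pH 7.4 phosphate buffer with CH3CN cosolvent at 37 °C. Remaining compound was followed by UHPLC over 4 h, sampled at 30 min, 60 min and 4 h, and expressed as percent of starting concentration.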

[15] = molecular target: NACHT, LRR and PYD domains-containing protein 3 (Mus musculus) (UniProt Q8R4B8); assay: Inhibition of NLRP3 inflammasome in LPS-primed C57BL/6 mouse bone marrow derived macrophages assessed as reduction in nigericin-induced IL-1beta production at 10 uM preincubated for 1 hr followed by stimulation with nigericin measured after 30 mins by ELISA
Method in brief: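 Bone marrow macrophages from C57BL/6 mice, differentiated with 20% L-cell medium, primed with LPS (1 µg/mL, 3 h). Test agent or vehicle was added for 1 h, then ATP (5 mM, 30 min) or nigericin (10 µM, 30 min). IL-1β in the medium was measured by ELISA. LDH in the medium was measured colorimetrically as % of total cellular LDH.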

Rattus norvegicus [16] = assay: Anti-inflammatory activity in DNBS-induced Sprague-Dawley rat colitis model assessed as DNBS-induced TNFalpha levels in colon at 12.5 mg/kg/day, ig for 6 days simulatneously with 6 days of DNBS-challenge by ELISA (reference value: 5.9 +/- 0.6 pg/mg); type: functional
[17] = Drug metabolism in Sprague-Dawley rat ileum tract assessed as 2-(2-chlorobenzyl)acrylic acid level at 12.5 mg as suspension in olive oil measured after 2 hrs by UHPLC-M; type: ADME; conditions: in vivo
Rattus norvegicus [18] = assay: Anti-inflammatory activity in DNBS-induced Sprague-Dawley rat colitis model assessed as DNBS-induced IL-1beta levels in colon at 12.5 mg/kg/day, ig for 6 days simulatneously with 6 days of DNBS-challenge by ELISA (reference value: 22.3 +/- 2.9 ng/mg); type: functional

NACHT, LRR and PYD domains-containing protein 3 (Homo sapiens), sequence (Q96P20 whole entry, the tested form may be a part): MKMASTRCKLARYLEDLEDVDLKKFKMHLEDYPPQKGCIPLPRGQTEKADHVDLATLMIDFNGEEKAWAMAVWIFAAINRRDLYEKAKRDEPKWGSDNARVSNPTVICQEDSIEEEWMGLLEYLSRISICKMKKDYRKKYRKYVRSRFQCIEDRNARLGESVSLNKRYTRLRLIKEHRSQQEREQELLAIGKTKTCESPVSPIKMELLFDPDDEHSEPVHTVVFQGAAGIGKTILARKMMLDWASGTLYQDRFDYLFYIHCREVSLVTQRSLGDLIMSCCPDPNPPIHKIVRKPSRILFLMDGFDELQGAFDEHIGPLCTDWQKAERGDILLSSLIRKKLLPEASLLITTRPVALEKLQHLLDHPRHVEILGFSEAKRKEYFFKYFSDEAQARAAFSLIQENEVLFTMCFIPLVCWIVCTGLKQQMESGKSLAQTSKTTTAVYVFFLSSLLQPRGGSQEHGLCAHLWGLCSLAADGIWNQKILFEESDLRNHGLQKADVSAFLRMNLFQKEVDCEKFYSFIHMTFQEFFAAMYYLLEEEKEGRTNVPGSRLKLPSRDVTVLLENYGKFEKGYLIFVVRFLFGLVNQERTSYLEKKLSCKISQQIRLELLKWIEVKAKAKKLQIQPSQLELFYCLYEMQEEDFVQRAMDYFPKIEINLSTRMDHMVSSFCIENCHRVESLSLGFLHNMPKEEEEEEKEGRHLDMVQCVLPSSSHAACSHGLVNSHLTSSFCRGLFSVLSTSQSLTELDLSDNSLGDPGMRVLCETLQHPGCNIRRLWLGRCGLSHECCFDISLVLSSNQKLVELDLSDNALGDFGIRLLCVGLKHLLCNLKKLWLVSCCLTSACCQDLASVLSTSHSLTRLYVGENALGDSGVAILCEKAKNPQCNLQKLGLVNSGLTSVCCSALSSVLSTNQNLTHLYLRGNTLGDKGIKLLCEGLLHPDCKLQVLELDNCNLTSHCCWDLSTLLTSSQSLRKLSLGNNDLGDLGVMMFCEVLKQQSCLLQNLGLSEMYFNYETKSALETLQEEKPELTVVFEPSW
NACHT, LRR and PYD domains-containing protein 3 (Mus musculus), sequence (Q8R4B8 whole entry, the tested form may be a part): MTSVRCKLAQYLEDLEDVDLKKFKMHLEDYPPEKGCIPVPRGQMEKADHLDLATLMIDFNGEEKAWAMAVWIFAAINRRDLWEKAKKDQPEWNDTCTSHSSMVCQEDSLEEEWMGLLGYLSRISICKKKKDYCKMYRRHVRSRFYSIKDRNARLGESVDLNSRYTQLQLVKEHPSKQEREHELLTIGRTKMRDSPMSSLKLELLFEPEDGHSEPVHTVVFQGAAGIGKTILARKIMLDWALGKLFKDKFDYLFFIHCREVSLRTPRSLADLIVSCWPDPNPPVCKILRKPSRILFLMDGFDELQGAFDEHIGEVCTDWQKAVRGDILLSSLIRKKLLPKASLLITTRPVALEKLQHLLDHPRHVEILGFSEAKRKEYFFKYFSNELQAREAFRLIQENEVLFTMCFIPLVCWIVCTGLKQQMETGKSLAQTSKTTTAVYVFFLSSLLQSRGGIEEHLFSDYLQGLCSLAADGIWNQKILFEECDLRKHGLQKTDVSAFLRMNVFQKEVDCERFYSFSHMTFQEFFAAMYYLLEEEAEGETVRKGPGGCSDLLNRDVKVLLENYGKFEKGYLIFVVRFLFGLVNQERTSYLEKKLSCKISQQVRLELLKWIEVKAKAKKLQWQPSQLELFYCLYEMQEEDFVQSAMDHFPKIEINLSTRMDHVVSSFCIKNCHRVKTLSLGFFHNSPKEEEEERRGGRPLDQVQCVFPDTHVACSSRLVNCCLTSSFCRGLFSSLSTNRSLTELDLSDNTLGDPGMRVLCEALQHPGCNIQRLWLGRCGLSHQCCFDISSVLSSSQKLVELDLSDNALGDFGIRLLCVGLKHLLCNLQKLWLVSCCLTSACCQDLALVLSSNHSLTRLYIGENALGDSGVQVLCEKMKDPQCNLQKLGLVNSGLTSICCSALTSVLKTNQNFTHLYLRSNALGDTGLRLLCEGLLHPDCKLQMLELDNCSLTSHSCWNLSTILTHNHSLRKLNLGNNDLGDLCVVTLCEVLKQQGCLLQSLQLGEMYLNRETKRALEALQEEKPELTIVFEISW

- inhibition [2]: Active
- inhibition [4]: 29%
- inhibition [7]: inactive
- inhibition [8]: Active
- inhibition [9]: Dose-dependent effect
- inhibition [11]: Active
- Drug metabolism (Duodenum): Metabolite_Detected
- inhibition [15]: Active
- Drug metabolism [17]: Metabolite_Detected
Compound: C=C(Cc1ccccc1Cl)C(=O)OCC
- Activity (Rattus norvegicus [1]): -8%
- Activity (Rattus norvegicus [3]): Dose-dependent effect
- Activity (Rattus norvegicus [5]): 4.3%
- Stability [6]: > 99.5%
- Activity (Rattus norvegicus [10]): 6.6 ng/mg
- Stability [12]: > 99.5%
- Activity (Rattus norvegicus [13]): 2.2%
- Stability [14]: 83.3%
- Activity (Rattus norvegicus [16]): 3.5 pg/mg
- Activity (Rattus norvegicus [18]): 16.4 ng/mg
